For data set [1], the system named is Prunus dulcis. Briefly: Inhibition of sweet almond beta-glucosidase at 0.1 mM.
Data set [2] concerns the target T1, Lysosomal acid glucosylceramidase (Homo sapiens, UniProt P04062).
T1 sequence (P04062 whole entry): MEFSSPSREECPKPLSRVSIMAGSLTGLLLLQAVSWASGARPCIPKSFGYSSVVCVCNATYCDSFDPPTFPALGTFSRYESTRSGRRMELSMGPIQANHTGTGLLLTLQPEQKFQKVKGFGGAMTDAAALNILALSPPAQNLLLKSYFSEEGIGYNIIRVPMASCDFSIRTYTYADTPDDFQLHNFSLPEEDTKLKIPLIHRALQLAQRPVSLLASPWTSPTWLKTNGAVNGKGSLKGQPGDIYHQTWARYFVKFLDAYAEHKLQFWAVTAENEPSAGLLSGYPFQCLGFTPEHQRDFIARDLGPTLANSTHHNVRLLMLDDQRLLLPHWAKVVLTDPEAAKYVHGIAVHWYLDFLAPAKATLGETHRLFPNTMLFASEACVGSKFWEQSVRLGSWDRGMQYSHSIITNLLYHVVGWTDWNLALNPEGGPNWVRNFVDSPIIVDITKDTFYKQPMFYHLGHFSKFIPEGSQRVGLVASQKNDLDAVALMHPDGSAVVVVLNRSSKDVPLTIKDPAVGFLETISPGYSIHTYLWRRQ
Briefly: Competitive inhibition of beta-glucocerebrosidase at pH 5.2 by Lineweaver-Burke plot analysis.

Data set [3] has as its target T1, Lysosomal acid glucosylceramidase. Briefly: Inhibition of recombinant beta-glucocerebrosidase after 10 mins by fluorimetry. The method, boiled down:
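Imiglucerase (0.1 mg/mL stock) in McIlvaine buffer, pH 5.2 or 7.4, with 0.2% sodium taurocholate and 0.1% Triton X-100. Preincubated 30 min at 37 °C with or without inhibitor. Then 4 mM 4-methylumbelliferyl-β-D-glucopyranoside added for 10 min at 37 °C. Stopped with glycine/NaOH pH 10.6; 4-MU read at ex 355/em 460 nm. IC50 from % activity vs log[I], at least five concentrations.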

The target of data set [4] is T2, Beta-galactosidase (Bos taurus) (UniProt Q58D55).
T2 sequence (whole entry): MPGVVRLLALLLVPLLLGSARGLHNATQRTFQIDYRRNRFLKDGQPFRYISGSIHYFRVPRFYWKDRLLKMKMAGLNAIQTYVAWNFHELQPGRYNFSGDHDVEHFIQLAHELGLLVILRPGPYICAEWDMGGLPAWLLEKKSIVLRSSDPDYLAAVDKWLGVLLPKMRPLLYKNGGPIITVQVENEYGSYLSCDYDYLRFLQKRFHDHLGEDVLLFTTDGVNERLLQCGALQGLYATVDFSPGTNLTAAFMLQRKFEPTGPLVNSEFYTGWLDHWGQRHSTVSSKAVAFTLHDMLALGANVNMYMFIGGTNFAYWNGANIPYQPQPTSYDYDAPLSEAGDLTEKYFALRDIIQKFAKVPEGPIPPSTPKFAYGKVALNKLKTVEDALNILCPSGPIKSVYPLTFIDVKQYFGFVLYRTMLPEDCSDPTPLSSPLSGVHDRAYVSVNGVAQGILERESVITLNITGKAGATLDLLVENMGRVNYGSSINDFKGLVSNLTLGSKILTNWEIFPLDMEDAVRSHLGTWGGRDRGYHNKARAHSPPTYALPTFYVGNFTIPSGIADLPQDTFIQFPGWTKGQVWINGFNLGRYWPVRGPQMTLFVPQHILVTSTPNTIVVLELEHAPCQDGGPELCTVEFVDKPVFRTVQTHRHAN
Briefly: Inhibition of bovine liver beta-galactosidase at 0.1 mM.

Data set [5] can be described thus: Dissociation constant, pKa of the compound. The class given is physicochemical.
Data set [6] concerns Oryza sativa. Briefly: Inhibition of rice alpha-galactosidase at 0.1 mM.
Data set [7] concerns the target T1, Lysosomal acid glucosylceramidase. In words: Inhibition of recombinant beta-glucocerebrosidase at pH 5.2 after 10 mins by fluorimetry.
The test system of data set [8] is Saccharomyces cerevisiae. Briefly: Inhibition of yeast alpha-glucosidase at 0.1 mM.
Data set [9] addresses T1, Lysosomal acid glucosylceramidase. In words: Inhibition of recombinant beta-glucocerebrosidase at pH 7.4 after 10 mins by fluorimetry.
Data set [10] in a line: Cytotoxicity against human fibroblast after 24 hrs by MTT assay. The note with it: human fibroblasts. It is filed as cell-based. (Tetrazolium dyes change colour on reduction, which living cells bring about.)
Data set [11] deals with Oryza sativa. In words: Inhibition of rice alpha-glucosidase at 0.1 mM.
Data set [12] addresses T3, Lysosomal acid glucosylceramidase (Homo sapiens) (UniProt P04062).
T3 sequence (whole entry): T1 sequence (P04062 whole entry)
In words: Inhibition of beta-glucocerebrosidase in human fibroblast at 50 uM after 24 hrs by fluorescence assay. The method, boiled down:
(§1)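 Wild-type human fibroblasts exposed to compound for 24 h (10, 20 or 50 μM, as listed) with 5 mM substrate. Cellular GCase activity then measured.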

In data set [13] the target is T3, Lysosomal acid glucosylceramidase (Homo sapiens). Briefly: Binding affinity to recombinant beta-glucocerebrosidase assessed as enzymatic activity at 50 uM after 20 mins by thermal stabilization assay relative to control.
Data set [14] has the same target. In words: Binding affinity to recombinant beta-glucocerebrosidase assessed as enzymatic activity at 10 uM after 20 mins by thermal stabilization assay relative to control. The method, boiled down: (§2)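 Recombinant GCase (imiglucerase, 2 mg/mL aliquots) held at pH 7.4 and 48 °C with 0 (control) or 10–150 μM compound. At 20, 40 or 60 min, acetate-phosphate buffer (pH 5.0) and 4 mM 4-methylumbelliferyl β-D-glucoside in McIlvaine pH 5.2 added. Incubated 10 min at 37 °C with 0.1% Triton X-100 and 0.2% taurodeoxycholic acid. Stopped with glycine pH 10.6; 4-MU fluorescence read. Activity expressed relative to enzyme at 37 °C.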

The target is the same in data set [15]. Briefly: Binding affinity to recombinant beta-glucocerebrosidase assessed as enzymatic activity at 10 uM after 40 mins by thermal stabilization assay relative to control. The method, boiled down: as §2
For data set [16] the target is unchanged. In words: Binding affinity to recombinant beta-glucocerebrosidase assessed as enzymatic activity at 10 uM after 60 mins by thermal stabilization assay relative to control. The method, boiled down: as §2
Data set [17] has the same target. In words: Binding affinity to recombinant beta-glucocerebrosidase assessed as enzymatic activity at 150 uM after 40 mins by thermal stabilization assay relative to control.
Data set [18] has the same target. Briefly: Binding affinity to recombinant beta-glucocerebrosidase assessed as enzymatic activity at 25 uM after 40 mins by thermal stabilization assay relative to control. In a few lines: as §2
Data set [19] shares this target. Briefly: Binding affinity to recombinant beta-glucocerebrosidase assessed as enzymatic activity at 50 uM after 40 mins by thermal stabilization assay relative to control.
Data set [20] shares this target. In words: Binding affinity to recombinant beta-glucocerebrosidase assessed as enzymatic activity at 150 uM after 60 mins by thermal stabilization assay relative to control.
Data set [21] can be described thus: Selectivity index, ratio of CC50 for human fibroblast to Ki for beta-glucocerebrosidase.
In data set [22] the target is T3, Lysosomal acid glucosylceramidase (Homo sapiens). In words: Binding affinity to recombinant beta-glucocerebrosidase assessed as enzymatic activity at 100 uM after 40 mins by thermal stabilization assay relative to control.
Data set [23] shares this target. Briefly: Binding affinity to recombinant beta-glucocerebrosidase assessed as enzymatic activity at 50 uM after 60 mins by thermal stabilization assay relative to control.
Data set [24] shares this target. Briefly: Binding affinity to recombinant beta-glucocerebrosidase assessed as enzymatic activity at 25 uM after 20 mins by thermal stabilization assay relative to control. In a few lines:
as §2

Data set [25] has the same target. Briefly: Binding affinity to recombinant beta-glucocerebrosidase assessed as enzymatic activity at 25 uM after 60 mins by thermal stabilization assay relative to control. The method, boiled down: as §2
For data set [26] the target is unchanged. In words: Binding affinity to recombinant beta-glucocerebrosidase assessed as enzymatic activity at 100 uM after 60 mins by thermal stabilization assay relative to control.
Data set [27] has the same target. In words: Inhibition of beta-glucocerebrosidase in human fibroblast at 20 uM after 24 hrs by fluorescence assay. In a few lines: as §1
Data set [28] has the same target. In words: Binding affinity to recombinant beta-glucocerebrosidase assessed as enzymatic activity at 100 uM after 20 mins by thermal stabilization assay relative to control.
Data set [29] has the same target. Briefly: Binding affinity to recombinant beta-glucocerebrosidase assessed as enzymatic activity at 150 uM after 20 mins by thermal stabilization assay relative to control.
For data set [30] the target is unchanged. In words: Inhibition of beta-glucocerebrosidase in human fibroblast at 10 uM after 24 hrs by fluorescence assay. The method, boiled down: as §1
Data set [31] in a line: Cytotoxicity against human fibroblast at 300 uM after 24 hrs by MTT assay. The class given is cell-based.
The test system of data set [32] is Glucosylceramide synthase (Homo sapiens). Briefly: Inhibition of glucosylceramide synthase in human A549 cells at 250 uM after 35 mins by fluorescence-coupled HPLC analysis.

Activity calls are given as the source filed them. No cut-off for these calls is given here. A value given as a limit tells only on which side of the number the result lay.

For `CCCCCCCCn1cc(CCCN[C@H]2[C@H](O)[C@@H](O)[C@H](O)[C@@H](O)[C@@H]2O)nn1`, the inhibition result in data set [1], in [4], in data set [6], in [8] and in data set [11] was “inactive” in each case. Also, the inhibition constant Ki in [2] stood at 19.9 µM. The IC50 was 35.5 µM in data set [3], 35.4 µM in data set [7] and 18.2 µM in data set [9]. The compound further showed a pKa in data set [5] of 9.4. In data set [10], this compound gave a CC50 at 24 h of 97 µM. Moreover, in data set [12], the inhibition is 40%.

With `CCCCCCCCCCCCn1cc(CN[C@H]2[C@H](O)[C@@H](O)[C@H](O)[C@@H](O)[C@@H]2O)nn1`, the fold change (FC) stood at 3.11 in [13]; 2.65 in data set [14]; 8.48 in data set [15]; 18.7 in data set [16]; 11.5 in data set [17]; 9.42 in data set [18]. For the same compound, the fold change (FC) amounted to 10.9 in data set [19]; 26.2 in [20]; 12.8 in [22]; 24.9 in data set [23]; 2.97 in [24]; 23.2 in [25]. In addition, the fold change (FC) in data set [26] was determined as 28.7; in [28], 3.41; in [29], 3.21. Besides, the inhibition result in data set [1], in [4], in [6], in data set [8] and in data set [11] was “inactive” in each case. For the same compound, affinity in data set [2] was put at a Ki of 0.06 µM. Besides, the figures for the IC50 in [3], in data set [7] and in [9] were 0.0302 µM, 0.03 µM and 0.06 µM, respectively. For the same compound, the pKa in data set [5] was found to be 7.1. Besides, the “Selectivity Index” value in data set [21] is 916. For the same compound, the inhibition in data set [27] was 90%; in data set [12] it was “Toxic”; in [30] it was 87%. Further, the CC50 at 24 h in data set [10] worked out at 55 µM.

As to `CCCCCCCCCCCn1cc(CCN[C@H]2[C@H](O)[C@@H](O)[C@H](O)[C@@H](O)[C@@H]2O)nn1`, in [31], the Activity result is “Non-toxic”. For the same compound, the fold change (FC) in data set [13] was 2.43; in data set [17] it was 4.79; in [19], 5.98; in [20], 5.3; in [22], 6.7; in data set [23] it was 9.63. Besides, the values for the fold change (FC) in data set [26], in data set [28] and in data set [29] were 11.6, 2.55 and 2.5, respectively. The inhibition entry in [1], in [4], in data set [6], in data set [8] and in data set [11] was “inactive” in each case. This compound showed a Ki in [2] of 20.2 µM. In addition, the IC50 was 25.7 µM in data set [3], 25.4 µM in data set [7] and 4.9 µM in [9]. The compound also yielded a pKa in data set [5] of 9.1. The inhibition in data set [32] came to 30%; in data set [12], 50%.

`CCCCCCCCCCCCCCn1cc(CN[C@H]2[C@H](O)[C@@H](O)[C@H](O)[C@@H](O)[C@@H]2O)nn1`: the fold change (FC) in data set [13] worked out at 2.82; in [17] it was 5.91; in [19], 7.86; in [20], 9.4; in data set [22] it was 7.48; in data set [23] it was 13.8. The fold change (FC) in data set [26] was found to be 13.2; in data set [28], 2.88; in [29], 2.67. For the same compound, the inhibition entry in data set [1], in data set [4], in data set [6], in data set [8] and in data set [11] was “inactive” each time. For the same compound, the Ki in data set [2] came to 0.08 µM. The IC50 in data set [3] was 0.0891 µM; in data set [7], 0.09 µM; in [9], 0.1 µM. Besides, the pKa in data set [5] was 7.7. Further, the “Selectivity Index” value in data set [21] is recorded as 237. The inhibition result is “Toxic” in [27], “Toxic” in data set [12] and 93% in data set [30]. In [10], this compound gave a CC50 at 24 h of 19 µM.

Regarding `CCCCCCn1cc(CCCN[C@H]2[C@H](O)[C@@H](O)[C@H](O)[C@@H](O)[C@@H]2O)nn1`, the Activity entry in [31] is given as “Non-toxic”. Besides, the inhibition result in data set [1], in data set [4], in data set [6], in [8] and in [11] was “inactive” in each case. The IC50 was 257 µM in data set [3], 257 µM in data set [7] and 44.6 µM in [9]. In [5], this compound came in with a pKa of 10.4. Besides, the inhibition is 30% in data set [32] and less than 5% in data set [12].

One may read the inhibition as the drop in the measured response relative to a control, in per cent. As a reminder, the Ki is the equilibrium dissociation constant of an inhibitor or competing ligand from its target. Read a high Ki as lower affinity. Usually IC50 stands for the point on the concentration scale where inhibition reaches its midpoint. By pKa is commonly meant the pH at which an ionisable group is half protonated. High values mean a group that holds its proton tightly, low ones a group that gives up its proton readily. A word on the CC50: it is the concentration giving 50% cytotoxicity. High values mean better tolerance by the cells, low ones harm at low concentration.

(Values after ChEMBL document CHEMBL1155442, “Click chemistry approach to new N-substituted aminocyclitols as potential pharmacological chaperones for Gaucher disease” (J Med Chem, 2010).)
